Measured values from article PMC6894423 (Journal of molecular and cellular cardiology, 2019).
Entries after “also recorded” stand apart in the source; their conditions may differ.

What was measured:
[1] = system: skinned rat ventricular papillary muscle; experiment: Force-pCa contractility of skinned rat ventricular papillary muscle; type: cell-based; conditions: 20 μM peptide, 15°C
Procedure, shortened: (§1)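 Left ventricular papillary muscle was cryosectioned at 35 μm, cut into 140–150 μm strips and stored at −20°C in glycerol relaxing buffer. Strips were clip-mounted, skinned 20 min in 1% Triton X-100 and set to sarcomere length 2.0 or 2.3 μm. Isometric force was read at pCa 6.5–4.5 at 15°C, then repeated with 20 μM peptide. Curves were Hill-fitted and compared by paired t-test.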

[2] = system: skinned mouse EDL muscle fibers; experiment: Force-pCa contractility of skinned mouse EDL muscle fibers; type: cell-based; conditions: 20 μM peptide; sarcomere length 2.7 μm; 15°C; N = 4
Procedure, shortened: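 Whole EDL from adult C57BL/6 mice was split along the fibres in relaxing buffer and stored at −20°C in 50% glycerol buffer. Fibres were mounted on T-clips, further skinned 20 min in 1% Triton X-100 and set to sarcomere length 2.7 μm. Force was read at pCa 6.5–4.5 at 15°C, before and after adding 20 μM peptide; curves were Hill-fitted.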

[3] = system: skinned mouse ventricular papillary muscle; experiment: Force-pCa contractility of skinned mouse ventricular papillary muscle; type: cell-based; conditions: 20 μM peptide, 15°C
Procedure, shortened: as §1

mAb TnI-1 = experiment: Competitive ELISA affinity titration against mAb TnI-1; type: binding; conditions: compared with wild type at ~0.1 μM (Figure 8)
Procedure, shortened: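 Wells coated overnight at 4°C with purified bovine cardiac TnI in pH 7.0 PIPES/KCl/MgCl2 buffer, then blocked with 1% BSA. mAb TnI-1 was added at a preset sub-maximal level together with serial dilutions of biologically or chemically made peptide. Detection used HRP anti-mouse IgG and H2O2-ABTS, read at 420 nm every 5 min for 30 min. Triplicate wells; each assay repeated.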

[4] = biological target: bovine cardiac α-tropomyosin (bovine, UniProt Q5KR49 1-284); experiment: ELISA

## HcTnI-C27: C-terminal 27 amino acid peptide of human cardiac TnI (ENREVGDWRKNIDALSGMEGRKKKFES; left off: Tx3 metal-binding tag, N-terminal, cleaved | SUMO, N-terminal, cleaved)
[1]; SL increased from 2.0 μm to 2.3 μm
  Effect on Ca^2+-sensitization by increasing sarcomere length, rat: completely diminishing the Ca^2+-sensitization effect; also recorded: diminished the Ca^2+-sensitization effect
[1]; sarcomere length 2.0 μm, pH 7.0, N = 4
  Effect on cooperativity (n), rat, SL 2.0 μm: small effect on lowering pCa50 and cooperativity
[1]; sarcomere length 2.3 μm, pH 7.0, n = 3
  Effect on cooperativity (n), rat, SL 2.3 μm: significantly decreased Ca^2+ sensitivity and cooperativity (n)
[2]
  Effect on myofilament Ca^2+ sensitivity, mouse EDL: myofilament Ca^2+-desensitization effect predominantly in the activated state; also recorded: decreases in myofilament Ca^2+ sensitivity in the activated state at higher Ca^2+ concentrations
  Maximum force production, mouse EDL: without change of maximum force production
[3]; SL 2.0 μm and 2.3 μm
  Effect on force-pCa curves, mouse cardiac, both sarcomere lengths: right-shifts of the force-pCa curves
[3]; sarcomere length 2.0 μm, N = 3
  Effect on Ca^2+-sensitivity (force-pCa curve), mouse cardiac, SL 2.0 μm: more obvious at sarcomere length of 2.0 μm in the activated state; also recorded: decreased Ca^2+-sensitivity
  Effect on cooperativity (n), mouse cardiac, SL 2.0 μm: significantly lowered cooperativity
[3]; sarcomere length 2.3 μm, n = 4
  Effect on Ca^2+-sensitivity (force-pCa curve), mouse cardiac, SL 2.3 μm: decreased Ca^2+-sensitivity

## HcTnI-C27-H: R192H mutant of the C-terminal 27 amino acid peptide of human cardiac TnI (ENREVGDWHKNIDALSGMEGRKKKFES; left off: Tx3 metal-binding tag, N-terminal, cleaved | SUMO, N-terminal, cleaved)
mAb TnI-1
  Effect on competition for mAb TnI-1 compared with wild type peptide: only minimum effect

B1: C-terminal 27 amino acid peptide of human cardiac TnI (HcTnI-C27), free peptide (peptide, UniProt P19429 184-210, looked up)
peptide: ENREVGDWRKNIDALSGMEGRKKKFES
[4]
  binding result: binds
